Calls of active or inactive are those of the source. No cut-off for these calls is given here.
Tests used:
BV-2 [1] = assay: Antineuroinflammatory activity in mouse BV2 cells assessed as inhibition of LPS-induced NO production pretreated for 30 mins followed by LPS stimulation and measured after 24 hrs by Griess assay; format: functional, cell-based
How it was run: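 BV2 microglia plated at 4 × 10⁵ cells/mL and grown 48 h, then medium replaced. Compounds at various concentrations given 30 min before LPS; incubated 24 h at 37 °C. Equal volume of Griess reagent added to medium, 10 min at room temperature, absorbance read at 540 nm. % inhibition = (F_L − F_C)/(F_L − F₀) × 100. IC50 by nonlinear regression, ≥3 independent experiments, mean SEM.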

BV-2 [2] = assay: Antineuroinflammatory activity in mouse BV2 cells assessed as inhibition of LPS-induced TNFalpha production after 24 hrs by ELISA; format: functional, cell-based; conditions: BV-2, 24 h
How it was run: (§1)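 BV2 cells plated at 4 × 10⁵ cells/mL, grown 48 h, medium replaced with DMEM. Compound added first, then LPS; incubated 24 h at 37 °C. TNF-α or IL-1β in culture medium measured by ELISA. % inhibition = (F_L − F_C)/(F_L − F₀) × 100 against LPS-only and unstimulated cells. IC50 by nonlinear regression of ≥3 independent experiments, mean SEM.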

BV-2 [3] = assay: Antineuroinflammatory activity in mouse BV2 cells assessed as inhibition of LPS-induced IL-1beta production after 24 hrs by ELISA; format: functional, cell-based; conditions: BV-2, 24 h; how it was run: as §1
[4] = Permeability of the compound after 10 hrs by PAMPA; format: ADME; conditions: read-out: permeability
How it was run: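 PAMPA-BBB: filter coated with porcine brain lipid in dodecane (20 mg/mL); acceptor PBS/EtOH (7:3). DMSO stocks (5 mg/mL) diluted 50-fold in PBS/EtOH into donor wells. Sandwich left 10 h at 25 °C; acceptor concentration read by UV plate reader. Pe from volumes, filter area, time and acceptor/equilibrium absorbance. Means SD of ≥3 experiments; Pe > 4.7 × 10⁻⁶ cm/s taken as BBB-permeable.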

BV-2 [5] = assay: Antineuroinflammatory activity in mouse BV2 cells assessed as inhibition of LPS-induced iNOS production pretreated for 30 mins followed by LPS stimulation for 16 hrs by Western blot analysis; format: functional, cell-based
[6] = target: T1, NF-kappa-B inhibitor alpha (Mus musculus) (UniProt Q9Z1E3); assay: Inhibition of LPS-induced IkappaBalpha phosphorylation in mouse BV2 cells up to 10 uM preincubated for 30 mins followed by LPS-stimulation for 16 hrs by Western blot analysis; format: cell-based
T1 sequence (whole entry): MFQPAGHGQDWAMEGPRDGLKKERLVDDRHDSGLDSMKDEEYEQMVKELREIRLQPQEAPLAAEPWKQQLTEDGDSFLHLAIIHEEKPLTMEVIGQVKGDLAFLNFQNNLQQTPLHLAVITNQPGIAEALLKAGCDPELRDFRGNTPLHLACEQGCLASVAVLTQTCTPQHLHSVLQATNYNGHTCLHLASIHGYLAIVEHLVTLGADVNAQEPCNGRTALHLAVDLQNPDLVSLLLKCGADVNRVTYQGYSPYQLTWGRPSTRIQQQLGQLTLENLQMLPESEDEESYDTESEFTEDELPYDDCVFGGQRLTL
How it was run: (§2)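 BV2 cells in 6-well plates, with or without compound 30 min, then with or without LPS for 16 h. Lysed in RIPA with protease and phosphatase inhibitors; cytoplasmic and nuclear fractions separated; protein by BCA. Run on 10% SDS-PAGE, PVDF, milk/TBST block 2 h, primary antibody 4 °C overnight, secondary 2 h at room temperature, chemiluminescence. Phospho-ERK1/2 (Thr202/Tyr204), p38 (Thr180/Tyr182), JNK (Thr183/Tyr185), IκBα (Ser32); GAPDH and Lamin B references. Three independent experiments.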

[7] = target: Transcription factor p65 (Mus musculus) (UniProt Q04207); assay: Inhibition of LPS-induced p65 translocation from cytoplasm to nucleus in mouse BV2 cells up to 10 uM preincubated for 30 mins followed by LPS-stimulation for 16 hrs by Western blot analysis; format: cell-based; how it was run: as §2
[8] = target: Mitogen-activated protein kinase 1 and 3 (ERK2 and ERK1) (Mus musculus) (UniProt P63085+Q63844); assay: Inhibition of LPS-induced ERK1/2 phosphorylation in mouse BV2 cells up to 10 uM preincubated for 30 mins followed by LPS-stimulation for 16 hrs by Western blot analysis; format: cell-based; how it was run: as §2
Mus musculus = species on record: Mus musculus; assay: Inhibition of LPS-induced JNK phosphorylation in mouse BV2 cells up to 10 uM preincubated for 30 mins followed by LPS-stimulation for 16 hrs by Western blot analysis; format: cell-based; how it was run: as §2
[9] = target: MAP kinase p38 (Mus musculus) (UniProt P47811+O08911+Q9WUI1+Q9Z1B7); assay: Inhibition of LPS-induced p38 phosphorylation in mouse BV2 cells up to 10 uM preincubated for 30 mins followed by LPS-stimulation for 16 hrs by Western blot analysis; format: cell-based; how it was run: as §2

Transcription factor p65 (Mus musculus), sequence (Q04207 whole entry): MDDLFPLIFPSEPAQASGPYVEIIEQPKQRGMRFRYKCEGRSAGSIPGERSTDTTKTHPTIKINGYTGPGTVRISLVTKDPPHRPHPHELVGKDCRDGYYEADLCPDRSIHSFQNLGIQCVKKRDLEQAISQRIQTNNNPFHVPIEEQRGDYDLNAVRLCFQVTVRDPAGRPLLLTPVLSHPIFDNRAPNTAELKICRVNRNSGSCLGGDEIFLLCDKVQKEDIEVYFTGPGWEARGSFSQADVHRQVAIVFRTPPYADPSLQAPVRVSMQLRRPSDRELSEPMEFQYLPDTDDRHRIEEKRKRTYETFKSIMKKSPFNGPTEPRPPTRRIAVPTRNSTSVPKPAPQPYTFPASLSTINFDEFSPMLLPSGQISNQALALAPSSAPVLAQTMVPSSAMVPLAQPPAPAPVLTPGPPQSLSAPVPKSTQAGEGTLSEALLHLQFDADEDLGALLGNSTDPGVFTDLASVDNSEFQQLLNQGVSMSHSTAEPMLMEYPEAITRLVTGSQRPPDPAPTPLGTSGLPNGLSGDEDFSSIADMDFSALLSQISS
Mitogen-activated protein kinase 1 and 3 (ERK2 and ERK1) (Mus musculus), sequence (P63085 whole entry, looked up): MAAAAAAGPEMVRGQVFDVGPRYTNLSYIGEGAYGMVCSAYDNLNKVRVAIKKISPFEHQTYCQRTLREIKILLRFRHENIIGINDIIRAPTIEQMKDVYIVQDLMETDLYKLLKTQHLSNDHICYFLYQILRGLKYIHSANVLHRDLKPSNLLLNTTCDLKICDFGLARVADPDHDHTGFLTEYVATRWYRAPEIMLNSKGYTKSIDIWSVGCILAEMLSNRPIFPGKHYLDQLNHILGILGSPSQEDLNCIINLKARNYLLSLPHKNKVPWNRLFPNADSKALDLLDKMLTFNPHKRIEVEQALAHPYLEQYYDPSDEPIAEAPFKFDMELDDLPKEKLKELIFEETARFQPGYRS
Mitogen-activated protein kinase 1 and 3 (ERK2 and ERK1) (Mus musculus), sequence (Q63844 whole entry, looked up): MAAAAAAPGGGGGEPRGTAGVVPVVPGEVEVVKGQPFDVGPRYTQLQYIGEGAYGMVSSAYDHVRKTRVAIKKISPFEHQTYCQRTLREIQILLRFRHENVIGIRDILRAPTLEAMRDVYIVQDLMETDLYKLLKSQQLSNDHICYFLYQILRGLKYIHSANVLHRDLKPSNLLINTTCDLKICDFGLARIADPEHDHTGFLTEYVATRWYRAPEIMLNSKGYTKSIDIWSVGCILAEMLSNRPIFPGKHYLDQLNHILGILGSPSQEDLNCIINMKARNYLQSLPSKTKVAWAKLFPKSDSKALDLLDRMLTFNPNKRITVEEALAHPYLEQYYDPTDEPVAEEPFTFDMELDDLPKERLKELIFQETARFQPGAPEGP

| SMILES | IC50 (BV-2 [1]) | IC50 (BV-2 [2]) | IC50 (BV-2 [3]) | Papp at 10 h [4] | inhibition (BV-2 [5]) | inhibition [6] | inhibition [7] | inhibition [8] | inhibition (Mus musculus) | inhibition [9] |
| --- | --- | --- | --- | --- | --- | --- | --- | --- | --- | --- |
| COc1ccccc1/C=C(/C(=O)N1CCN(c2ncccn2)CC1)c1ccccc1 | 7.9 µM | 21.3 µM | 31.6 µM | 12.3 ×10⁻⁶ cm/s | – | – | – | – | – | – |
| O=C(/C(=C/c1ccccc1Cl)c1ccc(F)cc1)N1CCN(c2ncccn2)CC1 | 7.3 µM | 10.9 µM | 5.2 µM | 11.3 ×10⁻⁶ cm/s | – | – | – | – | – | – |
| COc1ccc(O)c(/C=C(/C(=O)N2CCN(c3ncccn3)CC2)c2ccc(F)cc2)c1 | 46.8 µM | > 50 µM | > 50 µM | 6.4 ×10⁻⁶ cm/s | – | – | – | – | – | – |
| O=C(/C(=C/c1ccccc1Cl)c1cccc(C(F)(F)F)c1)N1CCN(c2ncccn2)CC1 | 19.9 µM | 25.1 µM | 18.4 µM | 15.1 ×10⁻⁶ cm/s | – | – | – | – | – | – |
| COc1ccccc1/C=C(/C(=O)N1CCN(c2ncccn2)CC1)c1cccc(C(F)(F)F)c1 | 31.7 µM | 34.7 µM | 41.2 µM | 9.7 ×10⁻⁶ cm/s | – | – | – | – | – | – |
| O=C(/C(=C/c1ccc(Cl)cc1)c1ccccc1)N1CCN(c2ncccn2)CC1 | > 50 µM | > 50 µM | > 50 µM | 7.4 ×10⁻⁶ cm/s | – | – | – | – | – | – |
| COc1ccc(O)c(/C=C(/C(=O)N2CCN(c3ncccn3)CC2)c2cccc(C(F)(F)F)c2)c1 | 42.6 µM | > 50 µM | > 50 µM | 12.7 ×10⁻⁶ cm/s | – | – | – | – | – | – |
| O=C(/C(=C/c1ccc(Cl)cc1)c1cccc(C(F)(F)F)c1)N1CCN(c2ncccn2)CC1 | 26.9 µM | 43.1 µM | 21.9 µM | 5.1 ×10⁻⁶ cm/s | – | – | – | – | – | – |
| O=C(/C(=C/c1ccccc1)c1cccc(C(F)(F)F)c1)N1CCN(c2ncccn2)CC1 | 39.8 µM | > 50 µM | 25.3 µM | 7.2 ×10⁻⁶ cm/s | – | – | – | – | – | – |
| O=C(/C(=C/c1ccccc1)c1ccccc1)N1CCN(c2ncccn2)CC1 | 17.8 µM | 35.4 µM | > 50 µM | 14.3 ×10⁻⁶ cm/s | – | – | – | – | – | – |
| O=C(/C(=C/c1ccc(F)cc1)c1ccc(F)cc1)N1CCN(c2ncccn2)CC1 | > 50 µM | 37.5 µM | 25.7 µM | 14.3 ×10⁻⁶ cm/s | – | – | – | – | – | – |
| COc1ccc(/C=C(/C(=O)N2CCN(c3ncccn3)CC2)c2ccc(F)cc2)cc1 | 23.1 µM | 41.3 µM | 42.9 µM | 10.5 ×10⁻⁶ cm/s | – | – | – | – | – | – |
| Oc1ccc(/C=C/c2cc(O)cc(O)c2)cc1 [RESVERATROL] | 11.1 µM | 9.5 µM | 8.7 µM | 1.1 ×10⁻⁶ cm/s | – | – | – | – | – | – |
| O=C(/C(=C/c1ccc(C(F)(F)F)cc1)c1ccccc1)N1CCN(c2ncccn2)CC1 | 14.9 µM | 21.6 µM | 11.3 µM | 8.2 ×10⁻⁶ cm/s | – | – | – | – | – | – |
| COc1ccc(/C=C(/C(=O)N2CCN(c3ncccn3)CC2)c2cccc(C(F)(F)F)c2)cc1 | 22.4 µM | 26.5 µM | 15.2 µM | 14.7 ×10⁻⁶ cm/s | – | – | – | – | – | – |
| O=C(/C(=C/c1cccc(Cl)c1)c1ccc(F)cc1)N1CCN(c2ncccn2)CC1 | 11 µM | 9.4 µM | 11.9 µM | 9.4 ×10⁻⁶ cm/s | – | – | – | – | – | – |
| O=C(/C(=C/C=C/c1ccccc1)c1ccc(F)cc1)N1CCN(c2ncccn2)CC1 | 7.9 µM | 5.9 µM | 2.4 µM | 14.9 ×10⁻⁶ cm/s | – | – | – | – | – | – |
| O=C(/C(=C/c1ccc(C(F)(F)F)cc1)c1cccc(C(F)(F)F)c1)N1CCN(c2ncccn2)CC1 | 6.5 µM | 6.9 µM | 4.2 µM | 9.3 ×10⁻⁶ cm/s | – | – | – | – | – | – |
| O=C(/C(=C/c1ccccc1Cl)c1ccccc1)N1CCN(c2ncccn2)CC1 | 10.1 µM | 17.6 µM | 9.3 µM | 9.4 ×10⁻⁶ cm/s | – | – | – | – | – | – |
| O=C(/C(=C/c1ccccc1)c1ccc(F)cc1)N1CCN(c2ncccn2)CC1 | 8.1 µM | 15.2 µM | 10.2 µM | 11.2 ×10⁻⁶ cm/s | – | – | – | – | – | – |
| O=C(/C(=C/C=C/c1ccccc1)c1cccc(C(F)(F)F)c1)N1CCN(c2ncccn2)CC1 | 1 µM | 2.6 µM | 0.5 µM | 12.6 ×10⁻⁶ cm/s | Dose-dependent effect | inactive | inactive | Active | Active | Active |
| O=C(/C(=C/c1cccc(Cl)c1)c1ccccc1)N1CCN(c2ncccn2)CC1 | 12.6 µM | 16.2 µM | 7.8 µM | 11.2 ×10⁻⁶ cm/s | – | – | – | – | – | – |
| O=C(/C(=C/c1ccc(F)cc1)c1cccc(C(F)(F)F)c1)N1CCN(c2ncccn2)CC1 | 15.6 µM | 19.8 µM | 31.2 µM | 12.3 ×10⁻⁶ cm/s | – | – | – | – | – | – |
| O=C(/C(=C/c1cccc(Cl)c1)c1cccc(C(F)(F)F)c1)N1CCN(c2ncccn2)CC1 | 37.2 µM | 26.7 µM | 15.2 µM | 10.7 ×10⁻⁶ cm/s | – | – | – | – | – | – |
| COc1ccccc1/C=C(/C(=O)N1CCN(c2ncccn2)CC1)c1ccc(F)cc1 | 9.9 µM | 23.7 µM | 18.4 µM | 13.8 ×10⁻⁶ cm/s | – | – | – | – | – | – |
| COc1ccc(/C=C(/C(=O)N2CCN(c3ncccn3)CC2)c2ccccc2)cc1 | 9.5 µM | 16.9 µM | 3.4 µM | 10.3 ×10⁻⁶ cm/s | – | – | – | – | – | – |
| O=C(/C(=C/c1ccc(Cl)cc1)c1ccc(F)cc1)N1CCN(c2ncccn2)CC1 | 25.1 µM | 17.8 µM | 36.4 µM | 7.8 ×10⁻⁶ cm/s | – | – | – | – | – | – |
| COc1ccc(O)c(/C=C(/C(=O)N2CCN(c3ncccn3)CC2)c2ccccc2)c1 | 48.1 µM | 36.4 µM | 11.4 µM | 14.1 ×10⁻⁶ cm/s | – | – | – | – | – | – |
| O=C(/C(=C/c1ccc(C(F)(F)F)cc1)c1ccc(F)cc1)N1CCN(c2ncccn2)CC1 | 3 µM | 6.6 µM | 8.9 µM | 7.6 ×10⁻⁶ cm/s | – | – | – | – | – | – |
